Activity calls are given as the source filed them.
Experiments:
Mus musculus [1] = assay: Neurotoxicity in po dosed mouse by rotarod test; type: toxicity, organism-based; details: in vivo
How it was run: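 Mice dosed perorally with Tween suspension 3 h before rotarod testing for neurotoxicity. Median effective dose with 95% confidence limits by Litchfield–Wilcoxon method.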

[2] = Acute toxicity in po dosed mouse assessed as mortality after 24 hrs; type: organism-based; details: in vivo
[3] = Protective index, ratio of ED50 for neurotoxicity in po dosed mouse by rotarod test to ED50 for anticonvulsant activity in po dosed mouse assessed as protection against maximal electroshock-induced seizures; type: toxicity, organism-based; details: in vivo, read-out: Ratio ED50
How it was run: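 Index calculated as rotarod ED50 divided by MES ED50, both from mice dosed perorally in Tween suspension 3 h before testing.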

Mus musculus [4] = assay: Anticonvulsant activity in po dosed mouse assessed as protection against maximal electroshock-induced seizures pretreated for 3 hrs; type: functional
How it was run: (§1)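 Mice given compound perorally as a Tween suspension 3 h before maximal electroshock seizure testing (Swinyard method). Median effective dose with 95% confidence limits by Litchfield–Wilcoxon; doses up to 300 mg/kg examined.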

Mus musculus [5] = assay: Anticonvulsant activity in mouse assessed as protection against pentylenetetrazole-induced convulsion at 300 mg/kg, po pretreated for 3 hrs; type: functional, organism-based; set-up: dose 300 mg/kg
How it was run: (§2)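 Peroral dosing in mice as Tween suspension, 3 h before pentylenetetrazole threshold test (Orloff method). Activity taken as a rise in threshold PTZ dose of at least 50% versus saline-pretreated controls.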

Mus musculus [6] = assay: Anticonvulsant activity in po dosed mouse assessed as protection against pentylenetetrazole-induced convulsion pretreated for 3 hrs; type: functional; how it was run: as §2
Mus musculus [7] = assay: Anticonvulsant activity in mouse assessed as protection against maximal electroshock-induced seizures at 300 mg/kg, po pretreated for 3 hrs; type: functional, organism-based; set-up: dose 300 mg/kg; how it was run: as §1

Row | SMILES | ED50 (Mus musculus [1]) [mg/kg] | LD50 at 24 h [2] [mg/kg] | selectivity ratio [3] | ED50 (Mus musculus [4]) [mg/kg] | Activity (Mus musculus [5]) | ED50 (Mus musculus [6]) [mg/kg] | Activity (Mus musculus [7])
1 | O=C1Cc2ccccc2C(c2ccccc2)N1 (configuration not stated) | 730 | 1060 | 7 | 105 | inactive |  | 
2 | CCCCNCC(=O)Nc1ccc(C2NC(=O)C(C)(C)c3ccccc32)cc1 (configuration not stated) | 335 | > 2000 | 14 | 23.5 | inactive |  | 
3 | CC(C)NCC(=O)Nc1ccc(C2NC(=O)Cc3ccccc32)cc1 (configuration not stated) | 270 | > 1000 | 26 |  |  |  | 
4 | CCCNCC(=O)Nc1ccc(C2NC(=O)Cc3ccccc32)cc1 (configuration not stated) | 490 | 2000 | 24 | 20.6 |  |  | 
5 | CC1(C)C(=O)NC(c2ccccc2N)c2ccccc21 (configuration not stated) | > 1000 | > 1000 | > 9 | 110 |  |  | 
6 | Cc1ccc2c(c1)C(c1ccc(N)cc1)NC(=O)C2(C)C (configuration not stated) | 1030 | > 1600 | 15 | 70 |  | 300 | 
7 | CCCNCC(=O)Nc1ccc(C2NC(=O)C(C)(C)c3ccccc32)cc1 (configuration not stated) | 435 | > 1600 | 14 |  |  |  | 
8 | Nc1ccccc1C1NC(=O)Cc2ccccc21 (configuration not stated) | 940 | > 2000 | 7 | 140 | inactive |  | 
9 | CC1(C)C(=O)NC(c2ccc(NC(=O)CN)cc2)c2ccccc21 (configuration not stated) | 420 | > 1000 | 13 | 32.5 | inactive |  | 
10 | CCCNCC(=O)Nc1ccccc1C1NC(=O)Cc2ccccc21 (configuration not stated) | > 2000 | > 2000 | > 11 | 180 |  | 300 | 
11 | CC(C)NCC(=O)Nc1ccc(C2NC(=O)C(C)(C)c3ccccc32)cc1 (configuration not stated) | 1600 | > 2000 | 59 |  |  | 100 | 
12 | CCN(CC)CC(=O)Nc1ccc(C2NC(=O)C(C)(C)c3ccccc32)cc1 (configuration not stated) | 1300 | 1600 | 15 | 90 | inactive |  | 
13 | CCNCC(=O)Nc1ccc(C2NC(=O)C(C)(C)c3ccccc32)cc1 (configuration not stated) | 760 | > 2000 |  |  |  |  | inactive
14 | CCCCN(CCCC)CC(=O)Nc1ccc(C2NC(=O)C(C)(C)c3ccccc32)cc1 (configuration not stated) | 600 | > 2000 | 10 | 62 | inactive |  | 
15 | CCCNCC(=O)Nc1ccc(C2NC(=O)C(C)c3ccccc32)cc1 (configuration not stated) | 340 | > 1600 | 15 |  |  | 100 | 
16 | Nc1ccc(Cl)c(C2NC(=O)Cc3ccccc32)c1Cl (configuration not stated) | > 1000 | > 1000 |  |  | inactive |  | inactive

Row | SMILES | ED50 (Mus musculus [1]) [mg/kg] | LD50 at 24 h [2] [mg/kg] | selectivity ratio [3] | ED50 (Mus musculus [4]) [mg/kg] | Activity (Mus musculus [5]) | ED50 (Mus musculus [6]) [mg/kg] | Activity (Mus musculus [7])
17 | O=C(CN1CCOCC1)Nc1ccc(C2NC(=O)Cc3ccccc32)cc1 (configuration not stated) | > 1600 | > 1600 | > 29 | 55 | inactive |  | 
18 | CCCNCC(=O)Nc1ccc(C2NC(=O)C(C(C)C)c3ccccc32)cc1 (configuration not stated) | 50 | 600 | 2.5 | 19.6 | inactive |  | 
19 | CC1(C)C(=O)NC(c2ccc(N)cc2)c2ccccc21 (configuration not stated) | 240 | > 1600 | 12 | 20 |  | 100 | 
20 | CC(C)C1C(=O)NC(c2ccc(NC(=O)CCCN3CCCC3)cc2)c2ccccc21 (configuration not stated) | 86 | > 1000 |  |  | inactive |  | inactive
21 | O=C(CCCN1CCCC1)Nc1ccc(C2NC(=O)Cc3ccccc32)cc1 (configuration not stated) | > 2000 | > 2000 | > 9 | 215 | inactive |  | 
22 | CC1(C)C(=O)NC(c2ccc(NC(=O)CN3CCOCC3)cc2)c2ccccc21 (configuration not stated) | > 1600 | 2000 | > 20 | 78 |  | 300 | 
23 | Cl.Nc1ccc(C2NC(=O)Cc3ccccc32)cc1 (configuration not stated) | 95 | 795 | 5 | 19 |  | 50 | 
24 | CC(C)C1C(=O)NC(c2ccc(N)cc2)c2ccccc21 (configuration not stated) | 358 | > 1600 | 18 | 20 |  | 20 | 
25 | CNCC(=O)Nc1ccc(C2NC(=O)Cc3ccccc32)cc1 (configuration not stated) | 270 | 600 | 12 |  |  |  | 
26 | CC1C(=O)NC(c2ccc(N)cc2)c2ccccc21 (configuration not stated) | 250 | > 2000 | 10 | 26 |  | 100 | 
27 | CNCC(=O)Nc1ccc(C2NC(=O)C(C)(C)c3ccccc32)cc1 (configuration not stated) | 600 | > 2000 | 24 |  | inactive |  | 
28 | CCNCC(=O)Nc1ccc(C2NC(=O)Cc3ccccc32)cc1 (configuration not stated) | 520 | > 1600 | 51 |  |  |  | 
29 | O=C(CN1CCCCC1)Nc1ccc(C2NC(=O)Cc3ccccc32)cc1 (configuration not stated) | > 2000 | > 2000 |  |  |  | 300 | inactive
30 | O=C1Cc2ccccc2C(c2ccc(NC(=O)NCc3ccccc3)cc2)N1 (configuration not stated) | > 2000 | > 2000 | > 7 | 275 | inactive |  | 
31 | CC1(C)C(=O)NC(c2ccc(NC(=O)CN3CCCCC3)cc2)c2ccccc21 (configuration not stated) | > 2000 | > 2000 | > 36 | 62 | inactive |  | 
32 | O=C1NC(=O)C(c2ccccc2)(c2ccccc2)N1 [PHENYTOIN] | 79.5 | > 1000 | 15 | 5.2 |  | 26 | 

From ChEMBL document CHEMBL3272090, “A new type of anticonvulsant: 1-aryl-3-oxotetrahydroisoquinolines” (J Med Chem, 1977)
